Assay results from ChEMBL document CHEMBL5244203, “Thiadiazolodiazepine analogues as a new class of neuromuscular blocking agents: Synthesis, biological evaluation and molecular modeling study” (Eur J Med Chem, 2017).
Activity calls are given as the source filed them. No cut-off for these calls is given here.

Legend:
Gallus gallus [1] = assay: Neuromuscular blocking activity in chicks assessed as induction of flaccid paralysis by measuring time of onset of head drop at 0.15 mmol/Kg, ip administered as single dose; assay type: functional
Summary of the method: (§1)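 4-day-old chicks (50 g) receive a single submaximal dose i.p., taken from the rat twitch study (0.15 mmol/kg). The type of paralysis, flaccid or spastic, is noted. The onset of head drop and of complete paralysis is timed after administration. Atracurium and succinylcholine serve as positive controls.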

Rattus norvegicus [2] = assay: Neuromuscular blocking activity in Wistar rat tibialis muscle assessed as reduction in electrically-induced twitches by measuring time of onset at 100 mg/kg, ip; assay type: functional
Summary of the method: (§2)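 Male Wistar rats (250 g, N = 4-8 per group) anaesthetized with urethane (25% in water, 1.25 g/kg i.p.). Tracheal cannula with artificial room-air ventilation at 90 breaths/min, 20 c.c./kg. Rectal temperature held at 37 ± 1 °C. Tibialis twitch tension is expressed as % of pre-drug amplitude. Drug is given i.p. in DMSO or water, 1-100 mg/kg; ED50 and 90%-depression dose derived; mean ± S.E.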

Rattus norvegicus [3] = assay: Neuromuscular blocking activity in Wistar rat tibialis muscle assessed as reduction in tetanus stimulated muscle twitches at 100 mg/kg, ip; assay type: functional, organism-based
Summary of the method: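 Male Wistar rats (250 g, N = 4-8 per group) anaesthetised with urethane (1.25 g/kg i.p.), tracheally cannulated and ventilated with room air at 90 breaths/min. Tibialis twitch tension recorded with body temperature kept at 37 ± 1 °C. Tetanus given at 30 Hz for 5-10 s. Drug given i.p. in DMSO or water at 1-100 mg/kg. Twitches expressed as % of pre-drug amplitude.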

Rattus norvegicus [4] = assay: Reversal of neuromuscular blocking activity in Wistar rat tibialis muscle assessed as time of onset of reversal at 100 mg/kg, ip in presence of physostigmine; assay type: functional
Rattus norvegicus [5] = assay: Neuromuscular blocking activity in Wistar rat tibialis muscle assessed as reduction in electrically-induced twitches by measuring time required for 90% blockage at 100 mg/kg, ip; assay type: functional; summary of the method: as §2
Rattus norvegicus [6] = assay: Neuromuscular blocking activity in ip dosed Wistar rat tibialis muscle assessed as reduction in electrically-induced twitches; assay type: functional; summary of the method: as §2
Gallus gallus [7] = assay: Neuromuscular blocking activity in ip dosed chicks assessed as induction of flaccid paralysis; assay type: functional; summary of the method: as §1
Rattus norvegicus [8] = assay: Neuromuscular blocking activity in Wistar rat tibialis muscle assessed as reduction in electrically-induced twitches by measuring time required for 50% blockage at 100 mg/kg, ip; assay type: functional; summary of the method: as §2
Rattus norvegicus [9] = assay: Neuromuscular blocking activity in against electrically-induced twitches in Wistar rat tibialis muscle assessed as time duration of muscle block at 100 mg/kg, ip; assay type: functional; summary of the method: as §2
Rattus norvegicus [10] = assay: Reversal of neuromuscular blocking activity against electrically induced twitches in Wistar rat tibialis muscle at 100 mg/kg, ip in presence of physostigmine relative to control; assay type: functional
Gallus gallus [11] = assay: Neuromuscular blocking activity in chicks assessed as induction of flaccid paralysis by measuring time of onset of muscle relaxation at 0.15 mmol/Kg, ip administered as single dose; assay type: functional; summary of the method: as §1
[12] = Toxicity in ip dosed mouse measured for 72 hrs; assay type: organism-based; conditions: in vivo
Summary of the method: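 Male mice, grouped, given i.p. doses of 0.1-5 mmol/kg. Observed continuously for 6 h, then kept under observation for 72 h, with behavioural changes and deaths recorded. Percentage death per dose converted to probits to derive the LD50.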

Rattus norvegicus [13] = assay: Neuromuscular blocking activity in Wistar rat tibialis muscle assessed as reduction in electrically induced twitches at 100 mg/kg, ip in presence of physostigmine; assay type: functional, organism-based
Gallus gallus [14] = assay: Neuromuscular blocking activity in chicks assessed as induction of spastic paralysis by measuring time of onset of muscle relaxation at 0.15 mmol/Kg, ip administered as single dose; assay type: functional; summary of the method: as §1
Gallus gallus [15] = assay: Neuromuscular blocking activity in ip dosed chicks assessed as induction of spastic paralysis; assay type: functional; summary of the method: as §1

SMILES	Time (Gallus gallus [1])	Time (Rattus norvegicus [2])	Activity (Rattus norvegicus [3])	Time (Rattus norvegicus [4])	Time (Rattus norvegicus [5])	ED50 (Rattus norvegicus [6])	ED50 (Gallus gallus [7])	Time (Rattus norvegicus [8])	Time (Rattus norvegicus [9])	Activity (Rattus norvegicus [10])	Time (Gallus gallus [11])	LD50 at 72 h [12]	Activity (Rattus norvegicus [13])	Time (Gallus gallus [14])	ED50 (Gallus gallus [15])
COc1ccc(CC2c3cc(OC)c(OC)cc3CC[N+]2(C)CCC(=O)OCCCCCOC(=O)CC[N+]2(C)CCc3cc(OC)c(OC)cc3C2Cc2ccc(OC)c(OC)c2)cc1OC.O=S(=O)([O-])c1ccccc1.O=S(=O)([O-])c1ccccc1 (configuration not stated) [ATRACURIUM BESYLATE]	5 min	5 min	Active	2 min	12 min	16 µmol/kg	16 µmol/kg	8 min	30 min	100%	10 min				
O=C1CCCN2N=C(c3ccc(Br)cc3)SC2=N1	0.25 min	3 min	Active	1 min	10 min	150 µmol/kg	150 µmol/kg	7 min	70 min	100%	1 min	195 mg/kg			
C[N+](C)(C)CCOC(=O)CCC(=O)OCC[N+](C)(C)C.[Cl-].[Cl-] [SUCCINYLCHOLINE CHLORIDE]		2 min	inactive		5 min	30 µmol/kg		3 min	20 min				inactive	0.5 min	30 µmol/kg
O=C1CCCN2N=C(c3ccc(F)cc3)SC2=N1	11 min	10 min	Active		28 min	360 µmol/kg	300 µmol/kg	18 min	110 min		15 min		inactive		
